Laboratory results from ChEMBL document CHEMBL1149350, “Synthesis of novel chemical probes for the study of tanshinone binding proteins” (Bioorg Med Chem Lett, 2006).
Active and inactive are the calls of the source. No cut-off for these calls is given here.

Columns and labels:
[1] = tested on: RAW264.7; test: Inhibition of TRAP activity in RANKL-induced osteoclastogenesis in RAW 264.7 cells; type: functional, cell-based; details: Mus musculus
How it was run: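 RAW264.7 cells seeded at 1 × 10³/well in α-MEM/10% FBS with 100 ng/ml RANKL; compounds added next day. On day 4 multinucleated cells fixed (10% formalin 10 min, 95% ethanol 1 min) and dried, then given 50 mM citrate pH 4.6 with 10 mM tartrate and 5 mM p-nitrophenylphosphate for 30 min. Stopped in 0.1 N NaOH, A410 read; triplicate; IC50 from mean % of control.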

[2] = tested on: RAW264.7; test: Antiproliferative activity against RAW 264.7 cells in RANKL-induced osteoclastogenesis; type: functional, cell-based; details: Mus musculus

SMILES | IC50 [1] [µM] | IC50 [2] [µM] | Activity [2]
Cc1coc2c1C(=O)C(=O)c1c-2ccc2c1CC[C@H](O)C2(C)C | 12.8 | > 20 | –
Cc1coc2c1C(=O)C(=O)c1c-2ccc2c1CC[C@H](OCCOC(=O)CCCCC1SCC3NC(=O)NC31)C2(C)C (stereo not given in full) | 9.56 | 18.7 | –
Cc1coc2c1C(=O)C(=O)c1c-2ccc2c1CCCC2(C)COC(=O)COCCOC(=O)COc1cccc(C2(C(F)(F)F)N=N2)c1 (stereo not given) | 15 | > 20 | –
Cc1coc2c1C(=O)C(=O)c1c-2ccc2c1CCCC2(C)CO (stereo not given) [TANSHINONE IIB] | 15.6 | > 20 | –
Cc1coc2c1C(=O)C(=O)c1c-2ccc2c1CC[C@H](OCCOC(=O)COc1cccc(C3(C(F)(F)F)N=N3)c1)C2(C)C | 18 | > 20 | –
Cc1coc2c1C(=O)C(=O)c1c-2ccc2c1CCCC2(C)C [TANSHINONE IIA] | 18.2 | – | inactive
Cc1coc2c1C(=O)C(=O)c1c-2ccc2c1CC[C@H](OC(=O)c1ccccc1)C2(C)C | 19.1 | – | inactive
Cc1coc2c1C(=O)C(=O)c1c-2ccc2c1CC[C@H](OCCO)C2(C)C | 10.2 | – | inactive
CCC(=O)O[C@H]1CCc2c(ccc3c2C(=O)C(=O)c2c(C)coc2-3)C1(C)C | 16.7 | – | inactive
Cc1coc2c1C(=O)C(=O)c1c-2ccc2c1CCCC2(C)COC(=O)COCCOC(=O)CCCCC1SCC2NC(=O)NC21 (stereo not given) | 12.4 | 18.3 | –
